From PubChem BioAssay
Shown are actives, neighbours in structure and some others; about 1.6% of the full set was active somewhere.
PABP1 MLLE inh – inhibitors of PABP1 MLLE–PAM2 peptide binding, primary screen, biochemical, fluorescence polarization, FITC-PAM2, GST-MLLE; inhibition, % at 20 µM; 0.36% of 360,000 active; in the data active = inhibition above about 35%, passing the limit was not always enough
Target sequence (P11940 whole entry, looked up): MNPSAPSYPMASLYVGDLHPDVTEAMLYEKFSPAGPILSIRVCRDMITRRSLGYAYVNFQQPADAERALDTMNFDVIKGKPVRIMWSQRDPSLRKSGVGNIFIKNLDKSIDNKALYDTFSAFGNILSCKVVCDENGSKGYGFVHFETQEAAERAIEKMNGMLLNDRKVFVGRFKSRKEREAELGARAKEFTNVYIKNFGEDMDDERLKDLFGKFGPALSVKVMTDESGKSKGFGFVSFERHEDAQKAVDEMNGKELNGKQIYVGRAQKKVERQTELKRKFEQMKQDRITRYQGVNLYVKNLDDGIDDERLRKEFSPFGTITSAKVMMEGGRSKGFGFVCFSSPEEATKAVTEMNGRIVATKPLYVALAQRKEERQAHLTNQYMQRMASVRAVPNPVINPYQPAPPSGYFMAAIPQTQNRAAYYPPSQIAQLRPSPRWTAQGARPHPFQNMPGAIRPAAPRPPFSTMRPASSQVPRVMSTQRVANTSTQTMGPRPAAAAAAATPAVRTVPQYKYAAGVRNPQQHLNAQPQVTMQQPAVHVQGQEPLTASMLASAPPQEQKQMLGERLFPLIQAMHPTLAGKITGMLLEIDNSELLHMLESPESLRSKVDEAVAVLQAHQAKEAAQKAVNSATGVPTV
eIF4H inh – human eIF4H binding inhibitors, primary screen, translation initiation inhibitor project, biochemical, uHTS, fluorescence polarization. Eukaryotic translation initiation factor 4H (Homo sapiens), Q15056. eIF4H fluorescence polarization binding assay. inhibition, % at 35 µM. 0.94% of 290,000 active;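 also: calls also rest on retests at 20 µM and on dose response follow-up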
TCR-CD3 inh – inhibitors of human TCR-CD3 interaction, primary screen, biochemical, fluorescence, TAMRA-labeled TCR probe | T-cell receptor (TCR) | 0.37% of 360,000 active | inhibition, % at 9.4 µM; in the data active = inhibition above about 19%;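 also: recombinant mutant TCR 2C K166C tagged with TAMRA read by polarization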
RBBP9 inh – human RBBP9 inhibitors, primary screen, biochemical, fluorescence polarization, FP-Rh probe, HTS; 0.2% of 220,000 active; Serine hydrolase RBBP9 (Homo sapiens), O75884; recombinant RBBP9; inhibition, % at 7.94 µM;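 active = inhibition above the campaign mean of all tested compounds plus 3 SD, cut at about 14% in these data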
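Assay system: recombinant human RBBP9; Reagent: Serine-hydrolase probe FP-Rh, 375 nM pre-mixing; Doses: 7.94 µM single dose, 0.794% DMSO; Incubation: 30 min then 45 min, 25 °C; Detection: fluorescence polarization (mP), excitation 525 nm, emission 598 nm; Evaluation: percent inhibition from mP, scaled between DMSO and no-protein wells.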
PABP FP inh – PABP poly(A) RNA binding inhibitors, primary screen, biochemical, fluorescence polarization, uHTS; calls only at 35 µM; 1% of 290,000 active;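 also: calls also rest on retests at 20 µM and on dose response follow-up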
RBBP9 confirm – human RBBP9 inhibitors, retest, confirmation, biochemical, fluorescence polarization, FP-Rh probe, triplicate. shares compounds with RBBP9 inh. recombinant RBBP9. inhibition, % at 7.94 µM. 36% of 410 active. AID 1537, 2009;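 active = inhibition above the hit cutoff derived for the primary screen, cut at about 15% in these data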
Each line names hits and unclear results; the compound was inactive in the other large screens (follow-up assays come after a bar, where shown). Unless noted, no rule for the calls is given here.

COc1ccccc1NC(=O)N(C)C[C@H]1OCc2cn(nn2)CCCC(=O)N([C@H](C)CO)C[C@@H]1C	none (no result: PABP1 MLLE inh, eIF4H inh, RBBP9 inh, PABP FP inh)
COC(=O)c1cc2c(c3c4cc(C#N)ccc4n(S(=O)(=O)c4ccc(C)cc4)c13)C(=O)N(C)C2	none (no result: PABP1 MLLE inh, eIF4H inh, RBBP9 inh, PABP FP inh)
COc1ccc(OC)c(NC(=O)c2c(NC(=O)CCC(=O)O)sc3c2CCCCC3)c1	RBBP9 inh 21 | RBBP9 confirm inactive
CCOC(=O)c1cc(-c2ccc(C)cc2)n(CCC(=O)NCCCOC)c1C	RBBP9 inh 15 | RBBP9 confirm inactive
O=C(Nc1cc(Cl)ccc1Cl)c1noc2c1CCCC2	none (no result: RBBP9 inh)
O=[N+]([O-])c1ccc(O)c(/C=N/n2cnc3ccccc32)c1	none
CC(C)c1cc(Nc2cccc(O)c2)cc(C(C)C)c1O	eIF4H inh inconclusive, RBBP9 inh 16, PABP FP inh inconclusive (no result: PABP1 MLLE inh, TCR-CD3 inh) | RBBP9 confirm inactive
CCC(=O)Nc1sc2c(c1C(N)=O)CCC2	none
CC[n+]1ccc(C)c2cc(SC(F)(F)F)ccc21	none (no result: TCR-CD3 inh)
Cc1cc(O)c(-c2cc(O)c(C)cc2O)cc1O	PABP1 MLLE inh 48, RBBP9 inh 47 | RBBP9 confirm 73
CCCC(CCC)C(=O)Nc1c[nH]c(=O)[nH]c1=O	RBBP9 inh 17 | RBBP9 confirm inactive
CCc1ccc(OCC(=O)O/N=C(\N)c2cccnc2)cc1	RBBP9 inh 15 | RBBP9 confirm inactive
COc1cc(/C=C/c2ccc3c(Br)cc(Br)c(O)c3n2)ccc1O	RBBP9 inh 17 | RBBP9 confirm 47
O=C(CCN1CCOCC1)c1ccccc1	none
COc1ccc(-n2c(Cc3cccn3C)nnc2SCC(=O)NC2CCCC2)cc1	RBBP9 inh 19 | RBBP9 confirm inactive
COc1ccc(Oc2ncnc3sccc23)cc1	none
CC(C)(C)N1C(=O)Cc2c1nc(N)c1c(N)nc(N3CCCCC3CO)c(C#N)c21 (stereo not given)	eIF4H inh inconclusive, PABP FP inh inconclusive (no result: TCR-CD3 inh)
CSc1nnc(CCCCCCCCc2nnc(SC)o2)o1	RBBP9 inh 16 | RBBP9 confirm inactive
O=C(NNC(=O)c1cccnc1)NC1CCCCC1	none
Nc1ccn([C@@H]2O[C@H](C(=O)NCC(=O)N3CCOCC3)[C@@H](O)[C@H]2O)c(=O)n1	none (no result: PABP1 MLLE inh, eIF4H inh, RBBP9 inh, PABP FP inh)
CC(C)CC(=O)O/N=C1\C(=O)N(Cc2ccc(Cl)cc2)c2ccc([N+](=O)[O-])cc21	RBBP9 inh 24 (no result: PABP1 MLLE inh, TCR-CD3 inh) | RBBP9 confirm 46
CN(C)S(=O)(=O)c1cccc(NC(=S)Nc2cccc3cnccc23)c1	RBBP9 inh 19 | RBBP9 confirm inactive
O=C(C1COc2ccccc2O1)N1CCCC1 (stereo not given)	RBBP9 inh 15 | RBBP9 confirm inactive
N#CCc1cnc2ccccc2n1	eIF4H inh 89, RBBP9 inh 16, PABP FP inh active | RBBP9 confirm inactive
Oc1ccc(-c2cnns2)c(O)c1	RBBP9 inh 41 | RBBP9 confirm 56
Cc1ccc2nc(CN(C)C(=O)[C@H](CCc3ccccc3)NC(=O)[C@H]3O[C@@H](n4cnc5c(N)ncnc54)[C@H](O)[C@@H]3O)[nH]c2c1	none (no result: PABP1 MLLE inh, eIF4H inh, RBBP9 inh, PABP FP inh)
CNC(=O)c1nnsc1S(=O)c1ccc(Cl)cc1 (stereo not given)	none
COC(=O)CCC(=O)Nc1ccc(Cl)c(Cl)c1	none
Cc1nn(-c2ccccc2)nc1C(=O)c1c(C)[nH]n(-c2ccccc2)c1=O	RBBP9 inh 15 | RBBP9 confirm inactive
CCOC(=O)C1CCN(Cc2nc3ccc([N+](=O)[O-])cc3c(=O)n2-c2ccc(OC)cc2OC)CC1	none
O=C(Cc1cccs1)Nc1ccccc1NC(=O)Cc1cccs1	RBBP9 inh 15 | RBBP9 confirm inactive
Cc1cc(C)cc([C@H]2C[C@]34CN(Cc5ccccc5)S(=O)(=O)[C@H]3C[C@H]2O4)c1	none (no result: PABP1 MLLE inh, eIF4H inh, RBBP9 inh, PABP FP inh)
O=C(O)C(=Cc1ccc([N+](=O)[O-])cc1)c1ccccc1	none (no result: PABP1 MLLE inh, eIF4H inh, RBBP9 inh, PABP FP inh)
COc1ccc(/C=C/C(=O)NC(=S)NNC(=O)Cc2cccs2)cc1OC	RBBP9 inh 15 | RBBP9 confirm inactive
NC(N)=N/N=C/c1ccc(OCc2ccc(Cl)cc2)cc1	RBBP9 inh 19 | RBBP9 confirm inactive
COC(=O)C1=C(C)N(Cc2ccccc2)C(=S)NC1c1ccc(Cl)cc1 (stereo not given)	none (no result: PABP1 MLLE inh, eIF4H inh, RBBP9 inh, PABP FP inh)
CC(=O)Nc1ccc(OCC[n+]2cccc(C(N)=O)c2)cc1	RBBP9 inh 14 | RBBP9 confirm inactive
Oc1cc(-n2cccn2)c(O)cc1-n1cccn1	PABP1 MLLE inh 47, RBBP9 inh 63 | RBBP9 confirm 76
O=C(CSc1ccc(Cl)cc1)Nc1ncccn1	none
CC(=O)N1C[C@H]2CON(C)[C@H]2C[C@H]1c1ccccc1-c1ccccc1	none (no result: PABP1 MLLE inh, eIF4H inh, RBBP9 inh, PABP FP inh)
COc1cc(OC)cc(C2=Cc3ccc(OC)cc3C(CC(C)=O)N2c2ccc(-c3cccs3)cc2)c1 (stereo not given)	none (no result: PABP1 MLLE inh, eIF4H inh, RBBP9 inh, PABP FP inh)
CC(C)c1ccccc1NC(=O)CNCCc1ccc(C(F)(F)F)cc1	RBBP9 inh 17 | RBBP9 confirm inactive
O=C(N/N=C/c1ccc(O)c(O)c1O)/C(=C/c1ccc([N+](=O)[O-])cc1)NC(=O)c1ccccc1	eIF4H inh 105, RBBP9 inh 18, PABP FP inh active | RBBP9 confirm 38
O=c1oc(-c2ccccc2)nc2sc3c(c12)CCC3	none
Cc1ccc(/C=C2\SC(=S)N(/N=C/c3cc([N+](=O)[O-])ccc3O)C2=O)o1	RBBP9 inh 15 (no result: TCR-CD3 inh) | RBBP9 confirm 23
CCCc1nnc(NC(=O)CN2CCN(C)CC2)s1	RBBP9 inh 17 | RBBP9 confirm inactive
O=S(=O)(c1ccc(F)cc1)N1CCCc2nc(-c3ccc(F)cc3)ccc21	none (no result: PABP1 MLLE inh, eIF4H inh, RBBP9 inh, PABP FP inh)
CCN1CCN(C(=O)C2(NC(=O)Nc3ccccc3Cl)CCCCC2)CC1	RBBP9 inh 16 | RBBP9 confirm inactive
Cc1cc(C2=NNC(=NC3CC3)SC2)c(C)n1-c1ccccc1	RBBP9 inh 58 | RBBP9 confirm 22
O=C1CCC(=O)N1c1ccc(-c2nc3sc4c(c3c(=O)o2)CCC4)cc1	RBBP9 inh 15 | RBBP9 confirm inactive
CC(C)C[C@@H]1COc2cccc(NCCO)c2S(=O)(=O)N1	none (no result: PABP1 MLLE inh, eIF4H inh, RBBP9 inh, PABP FP inh)
O=C1CC(Sc2nnc(-c3ccccc3)o2)C(=O)N1c1ccccc1 (stereo not given)	none
O=C1CC2c3cc(-c4cc5ccccc5o4)ccc3CCN2C(=O)CN1Cc1ccccc1 (stereo not given)	none (no result: PABP1 MLLE inh, eIF4H inh, RBBP9 inh, PABP FP inh)
Cc1ccc(NC(=O)/C(=C\c2ccc([N+](=O)[O-])cc2)NC(=O)c2ccccc2)cc1	none
COc1ccc(/C=C/c2ccc3c(Br)ccc(O)c3n2)cc1	none (no result: RBBP9 inh)
O=C(N[C@@H](Cc1cccnc1)C(=O)N1CCC[C@H]1C(=O)NCc1ccccc1)c1ccccc1	none (no result: PABP1 MLLE inh, eIF4H inh, RBBP9 inh, PABP FP inh)
C=CCN(CC=C)Cc1c(O)ccc2c1oc(=O)c1ccccc12	RBBP9 inh 25 (no result: eIF4H inh, PABP FP inh) | RBBP9 confirm inactive
Cn1ncc(Br)c1NC(=O)CSc1ccc(Cl)cc1	RBBP9 inh 18 | RBBP9 confirm inactive
NC(=O)c1ncn([C@@H]2O[C@H](C(=O)N[C@H](Cc3ccccc3)C(=O)N3CCN(c4ccc(Cl)cn4)CC3)[C@@H](O)[C@H]2O)n1	none (no result: PABP1 MLLE inh, eIF4H inh, RBBP9 inh, PABP FP inh)
O=C(NNC(=O)c1cc(O)c(O)c(O)c1)NC1CCCCC1	RBBP9 inh 14 | RBBP9 confirm 23
